Assay results: ChEMBL document CHEMBL1629579, “Correlating echinocandin MIC and kinetic inhibition of fks1 mutant glucan synthases for Candida albicans: implications for interpretive breakpoints” (Antimicrob Agents Chemother, 2009)
In brackets after ≈: the same amount, converted by molar mass.

Experiments:
Candida albicans [1] = assay: Antimicrobial activity against Candida albicans SC5314 by M27-A3 method in presence of 50% human serum; assay type: functional
Outline: (§1)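 Broth microdilution per CLSI M27-A3 in RPMI 1640, done in triplicate on three separate days. Each strain was tested with and without 50% human serum. C. krusei ATCC 6258 and C. parapsilosis ATCC 22019 served as QC strains. Arithmetic means are reported, and geometric means were used for comparison.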

Candida albicans [2] = assay: Antimicrobial activity against Candida albicans 1002 by M27-A3 method in presence of 50% human serum; assay type: functional; outline: as §1
Candida albicans [3] = assay: Antimicrobial activity against Candida albicans 3795 by M27-A3 method; assay type: functional
Outline: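 Broth microdilution per CLSI M27-A3 in RPMI 1640, with and without 50% human serum, in triplicate. C. krusei ATCC 6258 and C. parapsilosis ATCC 22019 served as quality-control strains. MIC reported as arithmetic mean of three repetitions on separate days.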

Candida albicans [4] = assay: Antimicrobial activity against Candida albicans 2762 harboring FKS1 T1922C mutant gene and FKS1 hotspot1 F641S mutant gene by M27-A3 method; assay type: functional; outline: as §1
Candida albicans [5] = assay: Antimicrobial activity against Candida albicans 205 harboring FKS1 T1933C mutant gene and FKS1 hotspot1 S645P mutant gene by M27-A3 method; assay type: functional; outline: as §1
Candida albicans [6] = assay: Antimicrobial activity against Candida albicans 5415 harboring FKS1 T1933C mutant gene and FKS1 hotspot1 S645P mutant gene by M27-A3 method in presence of 50% human serum; assay type: functional; outline: as §1
Candida albicans [7] = assay: Antimicrobial activity against Candida albicans 89 harboring FKS1 C1934A mutant gene and FKS1 hotspot1 S645Y mutant gene by M27-A3 method in presence of 50% human serum; assay type: functional; outline: as §1
Candida albicans [8] = assay: Antimicrobial activity against Candida albicans 85 harboring FKS1 C1934T mutant gene and FKS1 hotspot1 S645F mutant gene by M27-A3 method; assay type: functional; outline: as §1
Candida albicans [9] = assay: Antimicrobial activity against Candida albicans 85 harboring FKS1 C1934T mutant gene and FKS1 hotspot1 S645F mutant gene by M27-A3 method in presence of 50% human serum; assay type: functional; outline: as §1
Candida albicans [10] = assay: Antimicrobial activity against Candida albicans 149 harboring FKS1 G1942T mutant gene and FKS1 hotspot1 D648Y mutant gene by M27-A3 method in presence of 50% human serum; assay type: functional; outline: as §1
Candida albicans [11] = assay: Antimicrobial activity against Candida albicans 121 harboring FKS1 G4082A mutant gene and FKS1 hotspot2 R1361H mutant gene by M27-A3 method in presence of 50% human serum; assay type: functional; outline: as §1
Candida albicans [12] = assay: Antimicrobial activity against Candida albicans A15 harboring FKS1 T1933Y mutant gene and FKS1 hotspot1 S645S/P mutant gene by M27-A3 method in presence of 50% human serum; assay type: functional; outline: as §1
Candida albicans [13] = assay: Antimicrobial activity against Candida albicans A15-10 harboring FKS1 T1933C mutant gene and FKS1 hotspot1 S645P mutant gene by M27-A3 method; assay type: functional; outline: as §1
[14] = Inhibition of Candida albicans 1002 1,3-beta-D-glucan synthase subunit FKS1p
Outline: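 Product-entrapped glucan synthase from YPD-grown cells (37°C, early stationary phase) in a filtration polymerization assay with [3H]UDPG. Echinocandin serial dilutions were added, with 1% DMSO in controls for anidulafungin. Reactions were started with enzyme, run 60 min at 25°C and stopped on ice. IC50 came from a variable-slope sigmoidal fit, in triplicate.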

[15] = Inhibition of Candida albicans 205 1,3-beta-D-glucan synthase subunit FKS1p T1933C mutant
Outline: (§2)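 Enzyme is product-entrapped 1,3-β-D-glucan synthase, enriched from membranes of each strain grown at 37°C with shaking in YPD broth to early stationary phase. Filtration polymerization assay uses [3H]UDPG, started by adding enzyme and run 60 min at 25°C. Echinocandins are added as serial dilutions, with 1% DMSO controls for anidulafungin. IC50 is from a variable-slope sigmoidal fit; values are triplicate arithmetic means.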

[16] = Inhibition of Candida albicans 5415 1,3-beta-D-glucan synthase subunit FKS1p T1933C mutant; outline: as §2
[17] = Inhibition of Candida albicans 89 1,3-beta-D-glucan synthase subunit FKS1p C1934A mutant; outline: as §2
[18] = Inhibition of Candida albicans 85 1,3-beta-D-glucan synthase subunit FKS1p C1934T mutant; outline: as §2
[19] = Inhibition of Candida albicans 194 1,3-beta-D-glucan synthase subunit FKS1p C1934T/G4082R mutant; outline: as §2
[20] = Inhibition of Candida albicans 90 1,3-beta-D-glucan synthase subunit FKS1p G4082R mutant; outline: as §2
[21] = Inhibition of Candida albicans A15-10 1,3-beta-D-glucan synthase subunit FKS1p T1933C mutant; outline: as §2
Candida albicans SC5314 = assay: Activity at Candida albicans SC5314 1,3-beta-D-glucan synthase subunit FKS1p
Outline: (§3)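 Glucan synthase from cells grown at 37°C with vigorous shaking to early stationary phase in YPD. Membrane enzyme enriched by product entrapment. Serial echinocandin dilutions; ANF controls held 1% DMSO. Reaction started by adding enzyme, run 60 min at 25°C in a filtration polymerization assay, stopped on ice. IC50 from a variable-slope sigmoidal fit; means of three repetitions on separate days.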

Candida albicans [22] = assay: Activity at Candida albicans 36082 1,3-beta-D-glucan synthase subunit FKS1p; outline: as §3
Candida albicans [23] = assay: Activity at Candida albicans 90028 1,3-beta-D-glucan synthase subunit FKS1p; outline: as §3
Candida albicans [24] = assay: Activity at Candida albicans 3795 1,3-beta-D-glucan synthase subunit FKS1p; outline: as §3
Candida albicans [25] = assay: Activity at Candida albicans 119 1,3-beta-D-glucan synthase subunit FKS1p T1921C mutant
Outline: (§4)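 Product-entrapped 1,3-β-D-glucan synthase from cells grown in YPD at 37°C to early stationary phase. Wells held 50 mM HEPES pH 7.5, 10% glycerol, 1.5 mg/ml BSA, 25 mM KF, 1 mM EDTA, 25 μM GTP-γ-S, 1 μg enzyme and [3H]UDPG (0.015–2 mM). Reactions ran 60 min at 25°C. Vmax and Km came from Lineweaver-Burke plots, in triplicate.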

Candida albicans [26] = assay: Activity at Candida albicans 177 1,3-beta-D-glucan synthase subunit FKS1p T1922C mutant; outline: as §4
Candida albicans [27] = assay: Activity at Candida albicans 205 1,3-beta-D-glucan synthase subunit FKS1p T1933C mutant; outline: as §4
Candida albicans [28] = assay: Activity at Candida albicans 5415 1,3-beta-D-glucan synthase subunit FKS1p T1933C mutant; outline: as §4
Candida albicans [29] = assay: Activity at Candida albicans 90 1,3-beta-D-glucan synthase subunit FKS1p G4082R mutant; outline: as §4

**Q.** For `CC[C@H](C)C[C@H](C)CCCCCCCCC(=O)N[C@H]1C[C@@H](O)[C@@H](NCCN)NC(=O)[C@@H]2[C@@H](O)CCN2C(=O)[C@H]([C@H](O)CCN)NC(=O)[C@H]([C@H](O)[C@@H](O)c2ccc(O)cc2)NC(=O)[C@@H]2C[C@@H](O)CN2C(=O)[C@H]([C@@H](C)O)NC1=O` [CASPOFUNGIN], which MIC (Candida albicans [1]) is on record?
**A.** 0.5 µg/mL

**Q.** What about the MIC (Candida albicans [2]) of the same compound?
**A.** 0.5 µg/mL

**Q.** And the MIC (Candida albicans [3])?
**A.** 0.33 µg/mL (≈ 0.302 µM)

**Q.** And the MIC (Candida albicans [4])?
**A.** 3.33 µg/mL (≈ 3.05 µM)

**Q.** And the MIC (Candida albicans [5])?
**A.** 8 µg/mL (≈ 7.32 µM)

**Q.** What about the MIC (Candida albicans [6]) of the same compound?
**A.** 8 µg/mL

**Q.** And the MIC (Candida albicans [7])?
**A.** 8 µg/mL

**Q.** And the MIC (Candida albicans [8])?
**A.** 4 µg/mL (≈ 3.66 µM)

**Q.** What about the MIC (Candida albicans [9]) of the same compound?
**A.** 8 µg/mL

**Q.** What about the MIC (Candida albicans [10]) of the same compound?
**A.** 4 µg/mL

**Q.** What about the MIC (Candida albicans [11]) of the same compound?
**A.** 8 µg/mL

**Q.** What about the MIC (Candida albicans [12]) of the same compound?
**A.** 8 µg/mL

**Q.** And the MIC (Candida albicans [13])?
**A.** 8 µg/mL (≈ 7.32 µM)

**Q.** What about the IC50 [14] of the same compound?
**A.** 0.00175 µg/mL (≈ 0.0016 µM)

**Q.** And the Ki [14]?
**A.** 0.00626 µg/mL (≈ 0.00573 µM)

**Q.** And the IC50 [15]?
**A.** 0.2454 µg/mL (≈ 0.224 µM)

**Q.** And the Ki [15]?
**A.** 1.48 µg/mL (≈ 1.35 µM)

**Q.** What about the IC50 [16] of the same compound?
**A.** 0.6981 µg/mL (≈ 0.639 µM)

**Q.** And the Ki [16]?
**A.** 2.12249 µg/mL (≈ 1.94 µM)

**Q.** And the IC50 [17]?
**A.** 2.075 µg/mL (≈ 1.9 µM)

**Q.** And the Ki [17]?
**A.** 0.86 µg/mL (≈ 0.787 µM)

**Q.** What about the IC50 [18] of the same compound?
**A.** 0.4591 µg/mL (≈ 0.42 µM)

**Q.** What about the Ki [18] of the same compound?
**A.** 0.51933 µg/mL (≈ 0.475 µM)

**Q.** What about the IC50 [19] of the same compound?
**A.** 0.5307 µg/mL (≈ 0.485 µM)

**Q.** And the Ki [19]?
**A.** 0.46689 µg/mL (≈ 0.427 µM)

**Q.** What about the IC50 [20] of the same compound?
**A.** 0.02043 µg/mL (≈ 0.0187 µM)

**Q.** And the Ki [20]?
**A.** 0.14815 µg/mL (≈ 0.136 µM)

**Q.** What about the IC50 [21] of the same compound?
**A.** 0.3224 µg/mL (≈ 0.295 µM)

**Q.** What about the Ki [21] of the same compound?
**A.** 1.358 µg/mL (≈ 1.24 µM)

**Q.** What about the Km (Candida albicans SC5314) of the same compound?
**A.** 125 µM

**Q.** And the Vmax (Candida albicans SC5314)?
**A.** 6.72 nmol/min

**Q.** What about the Km (Candida albicans [22]) of the same compound?
**A.** 89 µM

**Q.** And the Vmax (Candida albicans [22])?
**A.** 5.87 nmol/min

**Q.** What about the Km (Candida albicans [23]) of the same compound?
**A.** 67 µM

**Q.** What about the Vmax (Candida albicans [23]) of the same compound?
**A.** 4.71 nmol/min

**Q.** What about the Km (Candida albicans [24]) of the same compound?
**A.** 88 µM

**Q.** What about the Vmax (Candida albicans [24]) of the same compound?
**A.** 6.63 nmol/min

**Q.** What about the Km (Candida albicans [25]) of the same compound?
**A.** 54 µM

**Q.** And the Vmax (Candida albicans [25])?
**A.** 2.54 nmol/min

**Q.** And the Km (Candida albicans [26])?
**A.** 50 µM

**Q.** What about the Vmax (Candida albicans [26]) of the same compound?
**A.** 4.4 nmol/min

**Q.** And the Km (Candida albicans [27])?
**A.** 116 µM

**Q.** And the Vmax (Candida albicans [27])?
**A.** 5.54 nmol/min

**Q.** And the Km (Candida albicans [28])?
**A.** 98 µM

**Q.** What about the Vmax (Candida albicans [28]) of the same compound?
**A.** 3.12 nmol/min

**Q.** And the Km (Candida albicans [29])?
**A.** 31 µM

**Q.** And the Vmax (Candida albicans [29])?
**A.** 2.36 nmol/min
